Assay results reported in PMC7680388 (Cell chemical biology, 2020).
Read-outs that look alike come from different tables or passages of the source.

Experiments:
MM.1R cells = assay: Apoptosis flow cytometry; type: cell-based, Homo sapiens
Method in brief: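 MM.1R cells were treated with test compound (10 μM) or vehicle (0.1% DMSO) for 8, 16 and 24 h. Cells were washed twice in cold DPBS and resuspended in cold Annexin V buffer (HEPES, EDTA, CaCl2) with 5 μg/mL Annexin V-510 and 50 μg/mL PI. They were held 15 min at room temperature in the dark, then run by flow cytometry (violet/blue lasers). Annexin V+/PI− cells were scored apoptotic; three biological replicates.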

solid tumors = conditions: ref Huang et al., 2014; cited from earlier work
Rpn13 [1] = target: T1, Rpn13 (Homo sapiens, UniProt Q16186); conditions: two different cancer cell lines, ref Dickson, et al., submitted, cited from earlier work
T1 sequence (Q16186 whole entry): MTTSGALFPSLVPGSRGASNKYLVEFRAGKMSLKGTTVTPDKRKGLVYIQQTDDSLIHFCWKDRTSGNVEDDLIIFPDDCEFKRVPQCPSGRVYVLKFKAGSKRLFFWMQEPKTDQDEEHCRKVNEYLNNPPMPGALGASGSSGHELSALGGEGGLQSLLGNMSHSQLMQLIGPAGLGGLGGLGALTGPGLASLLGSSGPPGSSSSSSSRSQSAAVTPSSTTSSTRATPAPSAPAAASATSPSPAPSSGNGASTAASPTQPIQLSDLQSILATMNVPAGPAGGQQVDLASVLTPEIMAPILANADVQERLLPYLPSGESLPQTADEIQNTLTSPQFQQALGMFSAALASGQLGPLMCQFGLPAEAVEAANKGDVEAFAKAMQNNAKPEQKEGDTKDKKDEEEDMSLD

[2] = test system: cancer (in cellulo and in vivo); conditions: ref Anchoori et al., 2013; cited from earlier work
Rpn13 [3] = target: T1, Rpn13; conditions: ref Anchoori et al., 2013; cited from earlier work
26S proteasome = assay: Deubiquitylase activity of purified 26S proteasome; type: biochemical, human; conditions: KDT-11 10 μM; b-AP15 1 μM; 1 nM purified 26S proteasome, 5 mM ATP; biological triplicate; Fig. 2F

For CC(C)C[C@H](NC(=O)[C@H](Cc1ccccc1)NC(=O)c1cnccn1)B(O)O [Bortezomib], the “induction of apoptosis and cell death, Annexin V/PI staining” value (MM.1R cells; 8, 16 and 24 hours) is given as “induces apoptosis and cell death rapidly”, the “cells both Annexin V- and PI-positive” value (MM.1R cells; 16 hours, KDT-11 10 μM (Fig. 4), Bortezomib Supplementary Figure 4) is given as “≈ 85%” and the dose-limiting toxicity (solid tumors) is given as “dose-limiting toxicity”. The “efficacy as a single agent in solid tumors” value (solid tumors) was “unsuccessful as a single agent to treat solid tumors”.

For Cl.N[C@@H](Cc1ccccc1)C(=O)N1C/C(=C/c2ccc(Cl)c(Cl)c2)C(=O)/C(=C\c2ccc(Cl)c(Cl)c2)C1 [RA190], the “engagement of Rpn13 in cellulo” value (Rpn13 [1]) is given as “Rpn13 is not engaged by this compound in cellulo”, the “engagement of Rpn13 in cellulo” value (Rpn13 [1]; listed as RA-190) is given as “does not engage Rpn13 in cells” and the “anti-cancer activity in cellulo and in vivo” value [2] is given as “displays interesting anti-cancer activity in cellulo and in vivo”. For the same molecule, the “engagement of Rpn13 in vitro” value (Rpn13 [3]) was “engages Rpn13 selectively in vitro”.

With C=CC(=O)N1C/C(=C\c2ccc([N+](=O)[O-])cc2)C(=O)/C(=C/c2ccc([N+](=O)[O-])cc2)C1 [b-AP15] the “effect on rate of Ub-AMC hydrolysis by 26S proteasome” value (26S proteasome) was “greater inhibition”.
